Measurements from ChEMBL document CHEMBL1148706, “Probes for narcotic receptor mediated phenomena. 34. Synthesis and structure-activity relationships of a potent mu-agonist delta-antagonist and an exceedingly potent antinociceptive in the enantiomeric C9-substituted 5-(3-hydroxyphenyl)-N-phenylethylmorphan series” (J Med Chem, 2007).
Active and inactive are the calls of the source.

Key:
Mu-type opioid receptor [1] = target: T1, Mu-type opioid receptor (Homo sapiens, UniProt P35372); experiment: Displacement of [125I]IOXY from human mu opioid receptor expressed in CHO cells; assay type: cell-based
T1 sequence (P35372 whole entry): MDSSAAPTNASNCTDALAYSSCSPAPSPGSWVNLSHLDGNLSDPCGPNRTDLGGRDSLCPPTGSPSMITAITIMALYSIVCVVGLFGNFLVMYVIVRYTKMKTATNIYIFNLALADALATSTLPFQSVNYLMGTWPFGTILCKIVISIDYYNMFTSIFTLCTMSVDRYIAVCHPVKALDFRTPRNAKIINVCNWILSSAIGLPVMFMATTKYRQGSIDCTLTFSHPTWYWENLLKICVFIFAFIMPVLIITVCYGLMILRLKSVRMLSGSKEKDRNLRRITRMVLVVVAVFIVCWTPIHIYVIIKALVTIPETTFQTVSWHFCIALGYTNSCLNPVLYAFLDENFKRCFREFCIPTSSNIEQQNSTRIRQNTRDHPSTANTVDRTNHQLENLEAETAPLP
In short: (§1)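 Membranes of stably transfected human opioid receptor CHO cells (hMOR, hDOR or hKOR), about 30 µg protein per tube, in 50 mM Tris-HCl pH 7.4 with protease inhibitors. [125I]IOXY at a single concentration displaced by 10 drug concentrations, 2 h at 25 °C, triplicates filtered; nonspecific with 10 µM naloxone; IC50 from two-parameter logistic fit.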

[2] = target: T2, Delta-type opioid receptor (Homo sapiens, UniProt P41143); experiment: Displacement of [125I]IOXY from human delta opioid receptor expressed in CHO cells; assay type: cell-based; in short: as §1
T2 sequence (P41143 whole entry): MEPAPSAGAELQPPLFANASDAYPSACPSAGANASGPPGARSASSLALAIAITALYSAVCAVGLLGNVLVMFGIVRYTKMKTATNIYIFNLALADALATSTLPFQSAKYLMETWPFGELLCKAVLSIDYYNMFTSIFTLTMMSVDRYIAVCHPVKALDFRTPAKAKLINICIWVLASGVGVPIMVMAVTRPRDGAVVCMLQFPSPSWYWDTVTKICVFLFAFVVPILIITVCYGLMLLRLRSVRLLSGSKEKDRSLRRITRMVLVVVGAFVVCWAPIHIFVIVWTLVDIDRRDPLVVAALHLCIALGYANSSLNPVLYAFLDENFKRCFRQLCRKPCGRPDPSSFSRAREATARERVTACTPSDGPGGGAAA

[3] = target: T3, Kappa-type opioid receptor (Homo sapiens, UniProt P41145); experiment: Displacement of [125I]IOXY from human kappa opioid receptor expressed in CHO cells; assay type: cell-based; in short: as §1
T3 sequence (P41145 whole entry): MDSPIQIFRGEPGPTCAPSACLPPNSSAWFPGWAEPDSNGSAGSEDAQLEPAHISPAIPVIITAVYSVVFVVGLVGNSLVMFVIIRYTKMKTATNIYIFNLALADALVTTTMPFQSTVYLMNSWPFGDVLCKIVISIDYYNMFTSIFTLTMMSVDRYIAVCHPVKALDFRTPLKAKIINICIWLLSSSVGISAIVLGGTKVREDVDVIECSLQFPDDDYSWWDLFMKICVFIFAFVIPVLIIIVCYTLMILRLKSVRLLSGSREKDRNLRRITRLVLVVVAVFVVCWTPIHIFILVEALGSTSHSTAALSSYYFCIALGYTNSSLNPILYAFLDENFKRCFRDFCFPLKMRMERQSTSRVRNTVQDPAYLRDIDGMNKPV

[4] = target: T2, Delta-type opioid receptor; experiment: Agonist activity at human delta opioid receptor expressed in CHO cells by [35S]GTP-gamma-S assay relative to SNC80; assay type: functional, cell-based
In short: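 Membranes from CHO cells stably transfected with human δ-opioid receptor cDNA (grown in DMEM, 10% FBS, G-418), incubated 3 h at 25 °C with 50 pM [35S]GTP-γ-S, 10 µM GDP, 50 µg protein in 50 mM Tris-HCl pH 7.4, 100 mM NaCl, 10 mM MgCl2, 1 mM EDTA, 1 mM DTT, 0.1% BSA. Nonspecific binding: 40 µM GTP-γ-S. Filtration, scintillation counting. Emax is extrapolated maximum, 100% = 500 nM SNC80 stimulation.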

[5] = target: T2, Delta-type opioid receptor; experiment: Agonist activity at human delta opioid receptor expressed in CHO cells by [35S]GTP-gamma-S assay; assay type: functional, cell-based
In short: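 Membranes from stably transfected hDOR-CHO cells (DMEM, 10% FBS, G-418) in 50 mM Tris-HCl pH 7.4 with 100 mM NaCl, 10 mM MgCl2, 1 mM EDTA, 1 mM DTT, 10 µM GDP, 0.1% BSA; 50 pM [35S]GTP-γ-S, 3 h, 25 °C; filtration.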

[6] = target: T3, Kappa-type opioid receptor; experiment: Antagonist activity at human kappa opioid receptor expressed in CHO cells by [35S]GTP-gamma-S assay; assay type: functional, cell-based
In short: (§2)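 [35S]GTP-γ-S binding on hDOR-CHO or hKOR-CHO membranes, 10 µM GDP, 50 pM radioligand, 3 h at 25 °C. Inhibition of stimulation by SNC80 (500 nM, δ) or (-)-U50,488 (500 nM, κ); ≥3 experiments of 10 points pooled, two-parameter logistic fit for IC50; Ke = IC50/(1+[D]/ED50(D)).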

Mus musculus [7] = experiment: Antinociceptive activity in sc dosed mouse by hot plate assay; assay type: functional
Mus musculus [8] = experiment: Antinociceptive activity in sc dosed mouse by phenylquinone assay; assay type: functional
Mus musculus [9] = experiment: Antinociceptive activity in sc dosed mouse by tail flick assay; assay type: functional
Mus musculus [10] = experiment: Induction of straub tail in mouse at 1 mg/kg; assay type: functional, organism-based; set-up: dose 1 mg/kg
In short: (§3)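 Signs observed in mice during in vivo antinociceptive testing after s.c. injection in 5% hydroxypropyl-β-cyclodextrin in water.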

Mus musculus [11] = experiment: Induction of ataxia in mouse at 1 mg/kg; assay type: functional, organism-based; set-up: dose 1 mg/kg; in short: as §3
Mus musculus [12] = experiment: Increased locomotor activity in mouse at 1 mg/kg; assay type: functional, organism-based; set-up: dose 1 mg/kg; in short: as §3
Mus musculus [13] = experiment: Induction of convulsions in mouse at 1 mg/kg; assay type: functional, organism-based; set-up: dose 1 mg/kg; in short: as §3
Mu-type opioid receptor [14] = target: T1, Mu-type opioid receptor; conditions: CHO
[15] = target: T2, Delta-type opioid receptor; experiment: Antagonist activity at human delta opioid receptor expressed in CHO cells by [35S]GTP-gamma-S assay; assay type: functional, cell-based; in short: as §2
Mus musculus [16] = experiment: Antinociceptive activity in mouse assessed after 30 to 40 mins at 1 mg/kg by warm water tail flick test; assay type: functional
In short: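 Mice, 55 °C water tail immersion after baseline (non-responders within 5 s excluded); s.c. dosing, tested 10–180 min post-injection, 10 s cutoff. % antinociception = 100×(test−control)/(10−control); A50 from linear regression at peak-effect time, ≥3 doses and 10 mice/dose.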

Mus musculus [17] = experiment: Induction of straub tail in mouse up to 30 mg/kg; assay type: functional, organism-based; set-up: dose 30 mg/kg; in short: as §3
Mus musculus [18] = experiment: Increased locomotor activity in mouse up to 30 mg/kg; assay type: functional, organism-based; set-up: dose 30 mg/kg; in short: as §3
Mu-type opioid receptor [19] = target: T1, Mu-type opioid receptor; conditions: CHO; remark: listed apart in the source

SMILES | Ki (Mu-type opioid receptor [1]) | Ki [2] | Ki [3] | also measured
Oc1cccc([C@]23CCC[C@H]([C@H]2O)N(CCc2ccccc2)CC3)c1 | 0.00019 µM | 0.013 µM | 0.184 µM | Emax [4]: 73%; ED50 [5]: 0.341 µM; Ke [6]: 610 nM; ED50 (Mus musculus [7]): 0.002 mg/kg; ED50 (Mus musculus [8]): 0.002 mg/kg; ED50 (Mus musculus [9]): 0.004 mg/kg; Activity (Mus musculus [10]): Active; Activity (Mus musculus [11]): Active; Activity (Mus musculus [12]): Active; Activity (Mus musculus [13]): Active; ED50 (Mu-type opioid receptor [14]): 0.005 µM
Oc1cccc([C@@]23CCC[C@@H]([C@@H]2O)N(CCc2ccccc2)CC3)c1 | 0.054 µM | 2.74 µM | 0.235 µM | 
C=C1[C@H]2CCC[C@@]1(c1cccc(O)c1)CCN2CCc1ccccc1 | 0.00019 µM | 0.015 µM | 0.00065 µM | Ke [15]: 12 nM; Ke [6]: 2 nM; ED50 (Mus musculus [7]): 0.02 mg/kg; ED50 (Mus musculus [8]): 0.02 mg/kg; ED50 (Mus musculus [9]): 0.03 mg/kg; A50 (Mus musculus [16]): 0.11 mg/kg; Activity (Mus musculus [17]): inactive; Activity (Mus musculus [18]): inactive; ED50 (Mu-type opioid receptor [14]): 0.0027 µM; Ke (Mu-type opioid receptor [19]): 2.2 nM
C=CCN1C[C@H](C)N([C@H](c2ccc(C(=O)N(CC)CC)cc2)c2cccc(OC)c2)C[C@H]1C |  |  |  | ED50 [5]: 0.026 µM
C[C@H]1C2CCCC1(c1cccc(O)c1)CCN2CCc1ccccc1 (mixture of isomers) | 0.0031 µM | 0.27 µM | 0.0145 µM | 
C[C@H]1[C@H]2CCC[C@]1(c1cccc(O)c1)CCN2CCc1ccccc1 | 0.0006 µM | 0.09 µM | 0.004 µM | Ke [15]: 31 nM; Ke [6]: 6 nM; ED50 (Mu-type opioid receptor [14]): 0.0087 µM; Ke (Mu-type opioid receptor [19]): 4.4 nM
Oc1cccc([C@@]23CCC[C@@H]([C@H]2O)N(CCc2ccccc2)CC3)c1 | 0.045 µM | 0.72 µM | 0.69 µM | 
O=C1[C@@H]2CCC[C@@]1(c1cccc(O)c1)CCN2CCc1ccccc1 | 0.4 µM | 4.6 µM | 3.83 µM | 
C[C@@H]1[C@@H]2CCC[C@@]1(c1cccc(O)c1)CCN2CCc1ccccc1 | 0.008 µM | 0.3 µM | 0.015 µM | 
CN1CC[C@]23c4c5ccc(O)c4O[C@H]2[C@@H](O)C=C[C@H]3[C@H]1C5 [MORPHINE] |  |  |  | A50 (Mus musculus [16]): 5.95 mg/kg
C=C1[C@@H]2CCC[C@]1(c1cccc(O)c1)CCN2CCc1ccccc1 | 0.007 µM | 0.234 µM | 0.018 µM | 
Oc1cccc([C@]23CCC[C@H]([C@@H]2O)N(CCc2ccccc2)CC3)c1 | 0.059 µM | 1.57 µM | 0.245 µM | 
O=C1[C@H]2CCC[C@]1(c1cccc(O)c1)CCN2CCc1ccccc1 | 0.033 µM | 0.77 µM | 0.15 µM | 
